In general, MIC refers to the lowest concentration found to suppress growth. A high value points to weaker potency.

Holding throughout (format): functional
The subject of experiment [1] is Pectobacterium atrosepticum. Kind of experiment: Antimicrobial activity against Erwinia carotovora subsp. atroseptica DSM 30184 after 24 hrs by broth microdilution method. Conditions: DSM 30184, 24 h. The method in brief: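 CLSI broth microdilution in nutrient broth with an inoculum of 5 x 10^4 CFU/well. MIC was read after 24 h at 28°C under aerobic growth.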
On the technique in general: Dilution methods test growth across graded concentrations, often in twofold steps.

The subject of experiment [2] is Escherichia coli. Kind of experiment: Antimicrobial activity against Escherichia coli DH5alpha harboring plasmid pLBII carrying beta-lactamase CAR-1 gene after 24 hrs by broth microdilution method. The method in brief:
(§1)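 MIC by CLSI broth microdilution in Mueller-Hinton broth at 37°C. Inoculum was 5 x 10^4 CFU/well, and growth was aerobic.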

Experiment [3] relates to Escherichia coli. Kind of experiment: Antimicrobial activity against Escherichia coli DH5alpha harboring plasmid BC-SK after 24 hrs by broth microdilution method. The method in brief: as §1

The structures appear in SMILES notation. ≈ marks a conversion by molar mass, not a printed value.

With `CO/N=C(\C(=O)N[C@@H]1C(=O)N2C(C(=O)[O-])=C(C[N+]3(C)CCCC3)CS[C@H]12)c1csc(N)n1`, the lowest concentration to inhibit growth in experiment [1] (MIC) was 2 µg/mL (≈ 4.16 µM).
For `CC1(C)S[C@@H]2[C@H](NC(=O)[C@H](N)c3ccccc3)C(=O)N2[C@H]1C(=O)O` [AMPICILLIN], the MIC with Escherichia coli [2] was 4 µg/mL (≈ 11.4 µM); against Escherichia coli [3], 1 µg/mL (≈ 2.86 µM); in experiment [1], 0.25 µg/mL (≈ 0.715 µM).
With `C[C@H]1[C@H](NC(=O)/C(=N\OC(C)(C)C(=O)O)c2csc(N)n2)C(=O)N1S(=O)(=O)O` [AZTREONAM], the MIC with Escherichia coli [2] worked out at 0.25 µg/mL (≈ 0.574 µM); in experiment [1], 16 µg/mL (≈ 36.7 µM).
As for `CO/N=C(\C(=O)N[C@@H]1C(=O)N2C(C(=O)O)=C(COC(C)=O)CS[C@H]12)c1csc(N)n1` [CEFOTAXIME], the minimum inhibitory concentration (MIC) with Escherichia coli [2] came out at 16 µg/mL (≈ 35.1 µM); in the experiment with Escherichia coli [3], 0.06 µg/mL (≈ 0.132 µM); in experiment [1], 1 µg/mL (≈ 2.2 µM).
For `CO[C@@]1(NC(=O)Cc2cccs2)C(=O)N2C(C(=O)O)=C(COC(N)=O)CS[C@@H]21` [CEFOXITIN] the same measures were 8 µg/mL (≈ 18.7 µM), 4 µg/mL (≈ 9.36 µM) and 8 µg/mL (≈ 18.7 µM).
The corresponding values for `CC(C)(O/N=C(\C(=O)N[C@@H]1C(=O)N2C(C(=O)[O-])=C(C[n+]3ccccc3)CS[C@H]12)c1csc(N)n1)C(=O)O` [CEFTAZIDIME] are 1 µg/mL (≈ 1.83 µM), 0.5 µg/mL (≈ 0.915 µM) and 16 µg/mL (≈ 29.3 µM).
Consider `CO/N=C(\C(=O)N[C@@H]1C(=O)N2C(C(=O)O)=C(COC(N)=O)CS[C@H]12)c1ccco1` [CEFUROXIME], for which the MIC with Escherichia coli [2] stood at 256 µg/mL (≈ 603 µM); with Escherichia coli [3] it was 4 µg/mL (≈ 9.43 µM); in experiment [1] it was 0.5 µg/mL (≈ 1.18 µM).
For `CC(=O)OCC1=C(C(=O)O)N2C(=O)[C@@H](NC(=O)Cc3cccs3)[C@H]2SC1` [CEPHALOTHIN] the same measures were 64 µg/mL (≈ 161 µM), 16 µg/mL (≈ 40.4 µM) and 1 µg/mL (≈ 2.52 µM).
Consider `C[C@@H](O)[C@H]1C(=O)N2C(C(=O)O)=C(SCCNC=N)C[C@H]12` [IMIPENEM ANHYDROUS], for which it took 0.12 µg/mL (≈ 0.401 µM) to inhibit growth in experiment [1] (MIC).
With `C[C@@H](O)[C@H]1C(=O)N2C(C(=O)O)=C(S[C@@H]3CN[C@H](C(=O)N(C)C)C3)[C@H](C)[C@H]12` [MEROPENEM], the MIC turned out to be 0.06 µg/mL (≈ 0.156 µM) in the experiment on Escherichia coli [2], 0.03 µg/mL (≈ 0.0782 µM) in the experiment on Escherichia coli [3] and 0.25 µg/mL (≈ 0.652 µM) in experiment [1].
With `CCN1CCN(C(=O)N[C@@H](C(=O)N[C@@H]2C(=O)N3[C@@H]2SC(C)(C)[C@@H]3C(=O)O)c2ccccc2)C(=O)C1=O` [PIPERACILLIN], the results for the MIC (in the experiment on Escherichia coli [2]; in the experiment on Escherichia coli [3]; in experiment [1]) were 2 µg/mL (≈ 3.86 µM), 1 µg/mL (≈ 1.93 µM) and 64 µg/mL (≈ 124 µM), respectively.
With `CO[C@@]1(NC(=O)C(C(=O)O)c2ccsc2)C(=O)N2[C@@H](C(=O)O)C(C)(C)S[C@@H]21` (some centres undefined) [TEMOCILLIN], the values for the MIC (against Escherichia coli [2]; against Escherichia coli [3]; in experiment [1]) were 16 µg/mL (≈ 38.6 µM), 16 µg/mL (≈ 38.6 µM) and 64 µg/mL (≈ 154 µM), respectively.
As for `CC1(C)S[C@@H]2[C@H](NC(=O)[C@H](C(=O)O)c3ccsc3)C(=O)N2[C@H]1C(=O)O` [TICARCILLIN], the results for the MIC (in the experiment with Escherichia coli [2]; in the experiment with Escherichia coli [3]; in experiment [1]) were 8 µg/mL (≈ 20.8 µM), 4 µg/mL (≈ 10.4 µM) and 4 µg/mL (≈ 10.4 µM), respectively.

The values above are taken from ChEMBL document CHEMBL1275443, “Functional diversity among metallo-beta-lactamases: characterization of the CAR-1 enzyme of Erwinia carotovora” (2008).
